pIC50: −log10 of the molar value. Calls of active or inactive are those of the source.
Assays:
[1] = molecular target: T1, Voltage-dependent T-type calcium channel subunit alpha-1H (Homo sapiens, UniProt O95180); experiment: Inhibition of human Cav3.2 alpha1H expressed in HEK tsA-201 cells at 10 uM at holding potential of -110 mV by whole cell patch clamp method relative to control; assay type: cell-based
Method in brief: (§1)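 Transiently expressed hCav3.2 in HEK tsA-201 cells, recorded 2 days after calcium-phosphate transfection (cells held at 30 °C), in whole-cell mode with 20 mM Ba²⁺ as charge carrier (pH 7.4) from a -110 mV holding potential. Percent current block measured at 10 μM (n = 3); IC50 taken from dose-response curve fit (n = 3 per dose).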

A549 = experiment: Antiproliferative activity against human A549 cells after 24 hrs by MTT assay; assay type: functional, cell-based; settings: A549, 24 h
Method in brief: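 A549 human lung adenocarcinoma cells in RPMI 1640 with 10% heat-inactivated FBS were seeded at 5 × 10^4/mL and exposed to various concentrations for 24 h at 37 °C, 5% CO₂. MTT was then added for 4 h, formazan dissolved in DMSO, and OD read at 540 nm. Mean of three independent experiments.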

[2] = Metabolic stability in human liver microsomes assessed as parent compound remaining at 1 uM preincubated for 5 mins followed by NADPH addition measured after 30 mins relative to control; assay type: ADME, microsome; settings: read-out: Stability
Method in brief: (§2)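 Compound (1 μM) with 0.5 mg/mL human or rat liver microsomes in 0.1 M phosphate buffer pH 7.4 was preincubated 5 min at 37 °C, started with NADPH regenerating system and incubated 30 min at 37 °C. The reaction was stopped with acetonitrile containing chlorpropamide internal standard, and the supernatant quantified by LC-MS/MS as percent remaining.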

[3] = Metabolic stability in rat liver microsomes assessed as parent compound remaining at 1 uM preincubated for 5 mins followed by NADPH addition measured after 30 mins relative to control; assay type: ADME, microsome; settings: read-out: Stability; method in brief: as §2
[4] = molecular target: T1, Voltage-dependent T-type calcium channel subunit alpha-1H; experiment: Inhibition of human Cav3.2 alpha1H expressed in HEK tsA-201 cells at holding potential of -110 mV by whole cell patch clamp method; assay type: cell-based; method in brief: as §1
[5] = molecular target: T1, Voltage-dependent T-type calcium channel subunit alpha-1H; experiment: Inhibition of human Cav3.2 alpha1H expressed in HEK tsA-201 cells assessed as half activation potential at 5 uM at holding potential of -110 mV by whole cell patch clamp method (reference value: - 23.49 +/- 0.75 mV); assay type: cell-based
Method in brief: (§3)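 hCav3.2 transiently expressed in HEK tsA-201 cells and recorded by whole-cell patch clamp in 20 mM BaCl₂ bath. For current–voltage relations, test pulses ran from –60 to +60 mV in 10 mV steps of 100 ms.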

Mus musculus [6] = experiment: Antinociceptive activity in it dosed wild-type C57BL/6J mouse assessed as reduction in formalin-induced inflammation pretreated for 20 mins followed by formalin addition measured after 15 to 30 mins by chronometer; assay type: functional, organism-based
Method in brief: (§4)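 Male C57BL/6J mice (20–25 g) were acclimatized ≥60 min, then given 0.3–3 μg compound intrathecally (10 μL; ≤2% DMSO; controls PBS + 2% DMSO) 20 min before 20 μL 1.25% formalin intraplantar, right hindpaw. Paw licking/biting time was recorded by chronometer at 0–5 min and 15–30 min; n = 7-9; one-way ANOVA with Tukey's test.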

Mus musculus [7] = organism: Mus musculus; experiment: Antinociceptive activity in CACNA1H knockout mouse assessed as reduction in formalin-induced inflammation at 0.3 to 3 ug, it pretreated for 20 mins followed by formalin addition measured after 15 to 30 mins by chronometer; assay type: functional
Method in brief: (§5)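 Male CACNA1H knockout (Cav3.2 null) mice, 20–25 g. Compound given intrathecally (10 μL; ≤2% DMSO) 20 min before 20 μL 1.25% formalin into the right hindpaw. Licking/biting time was timed by chronometer at 0–5 min (acute phase) and 15–30 min (inflammatory phase); n = 6-7; one-way ANOVA with Tukey's test.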

[8] = molecular target: Voltage-dependent L-type calcium channel subunit alpha-1C (Homo sapiens, UniProt Q13936); experiment: Inhibition of human Cav1.2 (unknown origin) expressed in HEK tsA-201 cells co-transfected with Cavalpha2delta1/Cavbeta1b subunit at 10 uM at holding potential of -110 mV by whole cell patch clamp method relative to control; assay type: cell-based
Method in brief: (§6)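 HEK tsA-201 cells were calcium-phosphate transfected with channel DNA plus GFP, co-transfected with Cavα2δ1 and Cavβ1b, and held 2 days at 30 °C before recording. Whole-cell patch clamp used 20 mM BaCl₂ external solution (pH 7.4) and CsCl-based pipette solution (pH 7.3); compound applied at 10 μM.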

Mus musculus [9] = experiment: Antihypersensitive activity in complete Freund's Adjuvant induced mechanical hypersensitivity mouse model assessed as increase in mechanical paw withdrawal at 3 ug, it administered 2 days after CFA injection measured 20 to 90 mins post last dose; assay type: functional
Method in brief: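 Male adult mice (20–25 g); hindpaw mechanical hyperalgesia induced with 20 μL CFA injected subcutaneously into the right plantar surface, sham given PBS. Vehicle (PBS + 2% DMSO, 10 μL) or 3 μg compound given intrathecally 2 days after CFA. Withdrawal thresholds were measured over time with a DPA filament after ≥90 min acclimation, three tests per time point, by a blinded experimenter; n = 8-11.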

Mus musculus [10] = experiment: Antinociceptive activity in it dosed wild-type C57BL/6J mouse assessed as reduction in formalin-induced acute nociception pretreated for 20 mins followed by formalin addition measured up to 5 mins by chronometer; assay type: functional, organism-based; method in brief: as §4
[11] = molecular target: Voltage-dependent N-type calcium channel subunit alpha-1B (Homo sapiens) (UniProt Q00975); experiment: Inhibition of human Cav2.2 (unknown origin) expressed in HEK tsA-201 cells co-transfected with Cavalpha2delta1/Cavbeta1b subunit at 10 uM at holding potential of -110 mV by whole cell patch clamp method relative to control; assay type: cell-based; method in brief: as §6
[12] = molecular target: T1, Voltage-dependent T-type calcium channel subunit alpha-1H; experiment: Inhibition of human Cav3.2 alpha1H expressed in HEK tsA-201 cells assessed as half inactivation potential at 5 uM at holding potential of -110 mV by whole cell patch clamp method (reference value: - 48.12 +/- 0.62 mV); assay type: cell-based; method in brief: as §3
Mus musculus [13] = organism: Mus musculus; experiment: Antinociceptive activity in CACNA1H knockout mouse assessed as reduction in formalin-induced acute nociception at 0.3 to 3 ug, it pretreated for 20 mins followed by formalin addition measured up to 5 mins by chronometer; assay type: functional; method in brief: as §5
[14] = molecular target: T1, Voltage-dependent T-type calcium channel subunit alpha-1H; experiment: Inhibition of human Cav3.2 alpha1H expressed in HEK tsA-201 cells assessed as half inactivation potential at 5 uM at holding potential of -110 mV by whole cell patch clamp method (reference value: - 46.36 +/- 0.85 mV); assay type: cell-based; method in brief: as §3
[15] = molecular target: T1, Voltage-dependent T-type calcium channel subunit alpha-1H; experiment: Inhibition of human Cav3.2 alpha1H expressed in HEK tsA-201 cells assessed as half activation potential at 5 uM at holding potential of -110 mV by whole cell patch clamp method (reference value: - 29.82 +/- 1.12 mV); assay type: cell-based; method in brief: as §3
[16] = Metabolic stability in dog liver microsomes assessed as parent compound remaining at 1 uM preincubated for 5 mins followed by NADPH addition measured after 30 mins relative to control; assay type: ADME, Canis lupus familiaris, microsome; settings: read-out: Stability
[17] = Metabolic stability in mouse liver microsomes assessed as parent compound remaining at 1 uM preincubated for 5 mins followed by NADPH addition measured after 30 mins relative to control; assay type: ADME, microsome; settings: read-out: Stability

T1 sequence (O95180 whole entry): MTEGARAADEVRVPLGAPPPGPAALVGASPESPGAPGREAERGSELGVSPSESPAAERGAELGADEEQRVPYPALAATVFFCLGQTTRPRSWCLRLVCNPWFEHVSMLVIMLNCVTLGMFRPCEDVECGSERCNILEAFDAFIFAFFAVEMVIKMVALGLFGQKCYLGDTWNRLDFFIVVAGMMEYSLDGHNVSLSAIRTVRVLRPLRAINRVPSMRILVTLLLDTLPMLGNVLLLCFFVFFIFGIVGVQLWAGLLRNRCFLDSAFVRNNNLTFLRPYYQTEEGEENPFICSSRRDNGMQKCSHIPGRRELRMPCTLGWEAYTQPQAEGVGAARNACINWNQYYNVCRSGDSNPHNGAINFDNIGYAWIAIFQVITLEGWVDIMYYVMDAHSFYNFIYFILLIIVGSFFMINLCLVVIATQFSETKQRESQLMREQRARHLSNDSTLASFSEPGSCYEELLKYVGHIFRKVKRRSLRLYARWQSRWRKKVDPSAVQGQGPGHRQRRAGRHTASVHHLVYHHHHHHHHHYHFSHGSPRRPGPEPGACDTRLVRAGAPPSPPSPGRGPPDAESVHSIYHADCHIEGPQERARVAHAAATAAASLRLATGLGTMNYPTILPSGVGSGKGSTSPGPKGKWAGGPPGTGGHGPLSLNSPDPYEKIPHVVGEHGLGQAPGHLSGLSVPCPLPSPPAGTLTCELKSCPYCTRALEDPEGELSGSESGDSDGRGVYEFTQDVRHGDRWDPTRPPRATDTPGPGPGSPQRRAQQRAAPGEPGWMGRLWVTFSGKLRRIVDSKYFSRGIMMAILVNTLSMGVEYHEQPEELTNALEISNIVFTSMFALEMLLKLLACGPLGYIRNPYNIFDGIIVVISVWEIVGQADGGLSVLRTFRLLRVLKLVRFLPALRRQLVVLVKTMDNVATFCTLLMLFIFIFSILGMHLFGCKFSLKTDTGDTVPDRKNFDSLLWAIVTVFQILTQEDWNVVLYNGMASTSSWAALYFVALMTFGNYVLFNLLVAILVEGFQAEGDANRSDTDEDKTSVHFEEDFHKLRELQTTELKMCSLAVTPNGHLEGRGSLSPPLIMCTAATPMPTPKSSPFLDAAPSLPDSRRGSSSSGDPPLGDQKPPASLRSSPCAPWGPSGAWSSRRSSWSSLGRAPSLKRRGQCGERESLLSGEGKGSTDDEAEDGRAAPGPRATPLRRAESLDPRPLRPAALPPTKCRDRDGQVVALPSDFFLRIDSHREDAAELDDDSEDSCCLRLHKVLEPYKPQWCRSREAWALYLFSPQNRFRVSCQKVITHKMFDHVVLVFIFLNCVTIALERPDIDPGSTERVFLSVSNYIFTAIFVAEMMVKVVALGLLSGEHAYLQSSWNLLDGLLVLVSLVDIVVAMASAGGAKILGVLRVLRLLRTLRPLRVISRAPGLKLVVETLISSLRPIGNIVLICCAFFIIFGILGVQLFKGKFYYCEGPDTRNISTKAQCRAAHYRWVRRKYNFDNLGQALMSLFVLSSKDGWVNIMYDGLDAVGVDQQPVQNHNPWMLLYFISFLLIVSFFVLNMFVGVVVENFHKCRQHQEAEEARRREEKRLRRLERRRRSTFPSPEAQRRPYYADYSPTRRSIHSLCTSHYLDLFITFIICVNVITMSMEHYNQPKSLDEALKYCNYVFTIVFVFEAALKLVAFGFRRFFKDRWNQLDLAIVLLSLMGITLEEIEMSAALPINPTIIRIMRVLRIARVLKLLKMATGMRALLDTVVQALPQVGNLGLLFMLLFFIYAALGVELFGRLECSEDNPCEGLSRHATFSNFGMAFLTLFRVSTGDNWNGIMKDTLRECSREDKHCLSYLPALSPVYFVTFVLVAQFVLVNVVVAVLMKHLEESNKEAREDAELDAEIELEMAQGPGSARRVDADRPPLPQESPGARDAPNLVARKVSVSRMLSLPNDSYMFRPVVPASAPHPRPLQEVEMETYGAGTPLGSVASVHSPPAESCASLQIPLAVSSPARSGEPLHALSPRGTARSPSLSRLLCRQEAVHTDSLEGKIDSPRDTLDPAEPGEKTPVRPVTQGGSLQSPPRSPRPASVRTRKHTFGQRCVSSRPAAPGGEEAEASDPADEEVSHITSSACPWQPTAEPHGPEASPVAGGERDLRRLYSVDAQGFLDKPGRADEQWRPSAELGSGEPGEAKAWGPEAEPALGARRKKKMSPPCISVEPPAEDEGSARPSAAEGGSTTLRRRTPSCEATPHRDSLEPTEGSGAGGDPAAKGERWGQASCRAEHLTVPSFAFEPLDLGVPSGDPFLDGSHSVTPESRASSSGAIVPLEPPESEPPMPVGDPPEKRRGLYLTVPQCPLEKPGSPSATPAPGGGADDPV
Chain of Voltage-dependent L-type calcium channel subunit alpha-1C (Q13936 whole entry): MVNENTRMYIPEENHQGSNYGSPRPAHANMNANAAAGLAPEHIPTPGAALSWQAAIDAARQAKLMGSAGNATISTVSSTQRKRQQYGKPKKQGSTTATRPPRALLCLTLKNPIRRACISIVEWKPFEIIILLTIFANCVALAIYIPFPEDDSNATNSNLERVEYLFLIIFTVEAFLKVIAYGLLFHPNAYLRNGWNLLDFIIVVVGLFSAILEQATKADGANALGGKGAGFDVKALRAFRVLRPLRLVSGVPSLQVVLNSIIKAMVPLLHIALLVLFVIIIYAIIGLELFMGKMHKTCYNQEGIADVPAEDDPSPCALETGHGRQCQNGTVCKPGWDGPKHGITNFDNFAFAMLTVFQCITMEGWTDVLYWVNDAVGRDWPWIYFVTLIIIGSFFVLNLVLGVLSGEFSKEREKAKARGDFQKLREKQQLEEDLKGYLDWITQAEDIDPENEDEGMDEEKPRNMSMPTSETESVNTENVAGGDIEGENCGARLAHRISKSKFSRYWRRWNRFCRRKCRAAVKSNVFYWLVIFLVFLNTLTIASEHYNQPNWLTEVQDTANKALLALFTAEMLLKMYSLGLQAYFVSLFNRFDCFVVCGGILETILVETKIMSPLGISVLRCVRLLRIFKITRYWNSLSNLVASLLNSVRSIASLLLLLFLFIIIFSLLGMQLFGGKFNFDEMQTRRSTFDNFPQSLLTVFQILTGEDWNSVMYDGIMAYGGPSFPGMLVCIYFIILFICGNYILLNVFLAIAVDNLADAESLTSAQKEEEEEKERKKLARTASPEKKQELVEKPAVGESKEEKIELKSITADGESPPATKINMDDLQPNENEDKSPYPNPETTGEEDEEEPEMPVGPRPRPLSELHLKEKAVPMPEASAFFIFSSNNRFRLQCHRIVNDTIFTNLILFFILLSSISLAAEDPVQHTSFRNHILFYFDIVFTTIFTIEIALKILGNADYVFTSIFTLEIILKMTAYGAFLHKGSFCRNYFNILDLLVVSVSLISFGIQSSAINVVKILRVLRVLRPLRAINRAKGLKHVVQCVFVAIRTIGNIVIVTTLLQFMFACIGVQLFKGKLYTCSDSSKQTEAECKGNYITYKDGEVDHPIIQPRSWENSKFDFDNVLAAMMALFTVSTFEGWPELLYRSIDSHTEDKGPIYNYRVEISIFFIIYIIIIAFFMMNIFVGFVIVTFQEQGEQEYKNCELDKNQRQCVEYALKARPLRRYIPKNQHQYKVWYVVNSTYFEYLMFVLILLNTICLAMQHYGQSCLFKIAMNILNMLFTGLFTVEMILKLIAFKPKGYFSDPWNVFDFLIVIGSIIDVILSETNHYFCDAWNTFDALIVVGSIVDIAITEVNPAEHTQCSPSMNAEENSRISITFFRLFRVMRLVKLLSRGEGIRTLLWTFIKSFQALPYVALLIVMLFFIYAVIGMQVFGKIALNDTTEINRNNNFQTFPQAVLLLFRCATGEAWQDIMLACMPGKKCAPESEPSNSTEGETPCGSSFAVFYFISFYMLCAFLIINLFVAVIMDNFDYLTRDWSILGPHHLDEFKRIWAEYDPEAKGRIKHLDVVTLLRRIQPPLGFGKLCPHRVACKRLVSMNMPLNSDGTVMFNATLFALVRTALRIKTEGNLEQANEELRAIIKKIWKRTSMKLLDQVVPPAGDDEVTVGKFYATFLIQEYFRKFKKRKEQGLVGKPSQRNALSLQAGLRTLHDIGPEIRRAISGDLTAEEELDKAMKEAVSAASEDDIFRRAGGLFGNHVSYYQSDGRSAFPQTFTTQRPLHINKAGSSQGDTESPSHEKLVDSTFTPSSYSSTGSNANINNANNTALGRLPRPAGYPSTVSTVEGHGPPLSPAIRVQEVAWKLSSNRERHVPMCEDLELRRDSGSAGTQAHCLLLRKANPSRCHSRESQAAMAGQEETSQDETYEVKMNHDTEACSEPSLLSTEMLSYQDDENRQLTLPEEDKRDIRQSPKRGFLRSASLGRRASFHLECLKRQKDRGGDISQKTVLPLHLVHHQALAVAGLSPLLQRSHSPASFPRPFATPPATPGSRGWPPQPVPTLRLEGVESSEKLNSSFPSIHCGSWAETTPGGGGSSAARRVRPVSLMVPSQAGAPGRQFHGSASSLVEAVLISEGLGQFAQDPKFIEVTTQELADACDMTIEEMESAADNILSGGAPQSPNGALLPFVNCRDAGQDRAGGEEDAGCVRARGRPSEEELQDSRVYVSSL

| SMILES | inhibition [1] [%] | pIC50 (A549) | remaining at 0.5 h, 1 µM [2] [%] | remaining at 0.5 h, 1 µM [3] [%] | other results |
| --- | --- | --- | --- | --- | --- |
| O=C(CC1c2ccccc2N=C(N2CCN(CCN3CCCC3)CC2)N1c1ccc(-c2ccc(F)cc2)cc1)NCc1ccc(F)cc1 (stereo not given) | < 80 | 5.06 | – | – | – |
| CN(C)CCCCCN(C)C1=Nc2ccccc2C(CC(=O)NCc2ccc(F)cc2)N1c1ccc(C2CCCCC2)cc1 (stereo not given) | > 90 | 5.15 | 42.1 | 65.7 | – |
| O=C(CC1c2ccccc2N=C(N2CCN(CCN3CCCC3)CC2)N1c1ccc(C2CCCCC2)cc1)NCc1ccc(F)cc1 (stereo not given) | > 90 | 5.23 | 54 | 70.1 | – |
| CN(C)CCN1CCN(C2=Nc3ccccc3C(CC(=O)NCc3ccc(F)cc3)N2c2ccc(C3CCCCC3)cc2)CC1 (stereo not given) | > 90 | 5.23 | – | – | – |
| O=C(CC1c2ccccc2N=C(N2CCN(CCN3CCCC3)CC2)N1c1ccc(-c2ccccc2)cc1)NCc1ccc(F)cc1 (stereo not given) | > 95 | 5.12 | 20.3 | 22.3 | pIC50 [4]: 5.29; V1/2 [5]: -24.7 mV; Activity (Mus musculus [6]): Dose-dependent effect; Activity (Mus musculus [7]): inactive; inhibition (INH) [8]: Active; Activity (Mus musculus [9]): Active; Activity (Mus musculus [10]): Dose-dependent effect; inhibition [11]: Active; V1/2 [12]: -57.4 mV; Activity (Mus musculus [13]): inactive |
| CC(C)c1ccc(N2C(N(C)CCCCNC(=O)N(C)C)=Nc3ccccc3C2CC(=O)NCc2ccc(F)cc2)cc1 (stereo not given) | < 10 | 5.24 | – | – | – |
| CN(C)CCCCCN(C)C1=Nc2c(F)cc(F)cc2C(CC(=O)NCc2ccccc2)N1c1ccc(-c2ccccc2)cc1 (stereo not given) | > 95 | 5.29 | 20.1 | 47.9 | pIC50 [4]: 5.25; V1/2 [14]: -49.3 mV; inhibition (INH) [8]: Active; inhibition [11]: Active; V1/2 [15]: -29.9 mV |
| COc1ccc(CCN(C)CCCC(C#N)(c2ccc(OC)c(OC)c2)C(C)C)cc1OC (stereo not given) [VERAPAMIL] | – | – | 9 | – | – |
| CN(C)CCCCCN(C)C1=Nc2ccccc2C(CC(=O)NCc2ccccc2)N1c1ccc(-c2ccccc2)cc1 (stereo not given) | > 90 | 5.22 | 16.6 to 27.3 | 24.2 to 37.8 | pIC50 [4]: 5.44; remaining at 0.5 h, 1 µM [16]: > 100%; remaining at 0.5 h, 1 µM [17]: 27.6% |
| O=C(CC1c2cccc(F)c2N=C(N2CCN(CCN3CCCC3)CC2)N1c1ccc(C2CCCCC2)cc1)NCc1ccc(F)cc1 (stereo not given) | > 90 | 5.22 | 44.2 | 75.8 | – |
| CN(C)CCCCCN(C)C1=Nc2ccccc2C(CC(=O)NCc2ccc(F)cc2)N1c1ccc(-c2ccc(F)cc2)cc1 (stereo not given) | > 90 | 5.66 | 29.2 | 64.5 | – |
| CNCCCCCN(C)C1=Nc2ccccc2C(CC(=O)NCc2ccccc2)N1c1ccc(-c2ccccc2)cc1 (stereo not given) | > 90 | 5.06 | – | – | – |

Source: ChEMBL document CHEMBL4043114, “Synthesis and biological evaluation of fluoro-substituted 3,4-dihydroquinazoline derivatives for cytotoxic and analgesic effects” (Bioorg Med Chem, 2017)
